Data from ChEMBL document CHEMBL4513216, “Probing the Open Global Health Chemical Diversity Library for Multistage-Active Starting Points for Next-Generation Antimalarials” (ACS Infect Dis, 2020).

Experiment: Toxicity liver stage against HepG2, at 10uM
Format: cell-based
Set-up: test concentration 10 uM, cell line HepG2-A16-CD81EGFP
Details: human, HepG2-A16-CD81EGFP cells; read-out: INHIBITION
In short: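 Uninfected HepG2-A16-CD81EGFP cells, 3 × 10^3 per well, 1536-well, plated on prespotted compound at 10 μM final, parasite-free screening media added to match infected plates; puromycin 10 μM positive, DMSO 0.5% negative; run in parallel with 48 h PbLuc assay at 37 °C, 5% CO2; viability by CellTiter-Glo luminescence, normalized to controls.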

Row | Structure (SMILES) | cytotoxicity at 10 µM [%]
1 | CCc1nnc(NC(=O)c2c3c(nn2C2CCS(=O)(=O)C2)CCC3)s1 (configuration not stated) | -4.28
2 | CCOc1ncc(NC(=O)c2ccccn2)c(OCC)n1 | -0.191
3 | CC(=O)N1CCC2(CCN(CC(C)C)C2)C1 (configuration not stated) | 5.41
4 | CC(=O)N1[C@H](Cn2cncn2)C[C@@H]2CN(C(=O)c3ccoc3)CC[C@@H]21 | -3.42
5 | Cn1cc(-c2ncnc3c2CCN(C(=O)c2cnccn2)CC3)cn1 | 6.93
6 | CC(C)Nc1ncnc2c1CCN(Cc1ccoc1)CC2 | 5.65
7 | COc1cc(N2CC[C@@H]3O[C@H](C(=O)NCC4CC4)C[C@@H]32)ncn1 | 10.7
8 | CCN(CC)C(=O)Cn1c(-c2ccc(Cl)cc2)nc(C)c(CCO)c1=O | 2.62
9 | CCOc1ccc(-n2ccc3nc(N4CCCC4)ncc3c2=O)cc1 | -1.19
10 | O=C1NC2(CCN(C(=O)Cc3ccsc3)CC2)CC1c1ccncc1 (configuration not stated) | 5.06
11 | Cc1c(C(=O)N(C)CC(F)(F)F)nnn1-c1ccc(F)cc1 | 7.92
12 | Cc1ccccc1-c1cc(CC2(C(=O)O)CCOCC2)on1 | -14.1
13 | Cn1ccnc(Nc2ccc3c(c2)CCN3C(=O)c2ccoc2)c1=O | -65.2
14 | Cc1ccc(C2CCCCCN2C(=O)Nc2cn[nH]c2)o1 (configuration not stated) | 5.16
15 | Cc1c(C(=O)NCC(F)(F)F)nnn1-c1ccccc1Cl | 2.37
16 | CCOc1ccc(NC(=O)c2ccc(C#N)cc2C)cc1CO | -4.12
17 | CC(=O)N1CCC(NC(=O)c2cc(S(N)(=O)=O)ccc2C)CC1 | 11.7
18 | CNS(=O)(=O)CC1CCCN1c1ccc(Cl)cn1 (configuration not stated) | 7.6
19 | CC(=O)N1CCN(C(=O)c2sccc2Br)CC1 | 6.83
20 | CC(C)c1nc2cc(NC(=O)Cn3ccccc3=O)ccc2o1 | -17.8
21 | O=C1CCC(=O)N1Cc1ccc(C(=O)N2CCCC2c2cccs2)cc1 (configuration not stated) | 2.8

Row | Structure (SMILES) | cytotoxicity at 10 µM [%]
22 | COC(=O)C1CN(CC(=O)Nc2ccccc2Cl)c2ccccc21 (configuration not stated) | 14.3
23 | CCCn1nc2c(cc1=O)CN(Cc1ncc(C(C)(C)C)o1)CC2 | -7.17
24 | Cn1cnc(-c2ccc(F)cc2)c1NC(=O)CCNC(=O)C(C)(C)C | 3.84
25 | CCS(=O)(=O)N1CCC(OCCCc2ccccc2)C1 (configuration not stated) | 8.59
26 | CC(C)C(C)(C#N)NC(=O)Cn1nnc(-c2cc3ccccc3o2)n1 (configuration not stated) | 5.76
27 | c1cnc(N2CCN(Cc3nnnn3C3CC3)CC2)nc1 | 9.29
28 | Cc1csc(N2CCCN(C(=O)CCN3CCCC3=O)CC2)n1 | 24.3
29 | Cc1noc(COCC(=O)Nc2cc(C)c(Br)cn2)n1 | 5.5
30 | O=C(c1cc(Cl)c2c(c1)OCO2)N1CCN(c2ccccn2)CC1 | -2.67
31 | Cc1ccc(F)c(C(=O)N2CCN(S(C)(=O)=O)[C@@H](C)C2)c1 | -10.3
32 | CC(C)NC(=O)N1CC[C@@H]2CN(S(C)(=O)=O)CCO[C@@H]2C1 | -102
33 | CCNc1ncc(C(=O)N2CCOC(CCCC(C)C)C2)cn1 (configuration not stated) | 10.3
34 | COc1cccc(CN2CCN(c3noc(C(C)C)n3)CC2)c1F | 2.97
35 | CCN1CC(C(=O)N2CCN(c3cnn(C)c(=O)c3)CC2)CCC1=O (configuration not stated) | 0.508
36 | O=C1CCC2(CCCN(c3ncnc4[nH]cnc34)C2)CN1CCCO (configuration not stated) | -2.09
37 | CC1(C)CN(Cc2nnc(-c3cccnc3)o2)CC[C@]1(C)O | -10.2
38 | COCC(=O)N1C[C@H]2CNC[C@@]2(C(=O)NCc2snnc2C)C1 | 8.27
39 | Cc1nccn1Cc1nnc(C2CCN(c3ccncc3F)CC2)n1C | -9.36
40 | Cn1cc(CN2CCCC(Cn3cc(CCCO)nn3)C2)cn1 (configuration not stated) | -3.51
41 | CS(=O)(=O)NCCC(=O)N1CCC(Cc2ccc(CO)cc2)C1 (configuration not stated) | -5.77
42 | O=C1N(CC2CCC2)CCCC12CCN(S(=O)(=O)c1cccnc1)C2 (configuration not stated) | 9.94

Row | Structure (SMILES) | cytotoxicity at 10 µM [%]
43 | O=C(CN1CCCC1c1nc(-c2ccccc2)no1)N1CCOCC1 (configuration not stated) | 4.17
44 | Cc1cc(C(=O)N2CCC(CCC(=O)NCCN(C)C)CC2)ccc1O | 5.38
45 | CCCN1CCCC2(CCN(Cc3cncn3C3CCCCC3)C2)C1=O (configuration not stated) | 5.89
46 | Nc1nc2c(c(NCC(c3cccnc3)N3CCOCC3)n1)CCCC2 (configuration not stated) | -14.9
47 | CCCn1cnnc1CNC1CSCCSC1 | -7.31
48 | Cc1ccsc1CN(Cc1ccccn1)CC(C)C | -13.4
49 | Cc1ccc(CC(=O)Nc2cc(C(C)C)n[nH]2)cn1 | -1.71
50 | COc1c(C)cnc(CN2CCC(N(C)S(C)(=O)=O)CC2)c1C | 0.141
51 | Cc1nnc(NC(=O)NC(C)Cn2cccn2)s1 (configuration not stated) | 6.62
52 | Cc1oc(-c2ccco2)nc1CNC1CCCN(c2cccnn2)C1 (configuration not stated) | -2.87
53 | O=C(c1cccc(N2CCCC2=O)c1)N1CCCC(n2cccn2)C1 (configuration not stated) | -8.22
54 | c1ncc2c(n1)CN(Cc1nc(-c3ccoc3)no1)CC2 | -10.2
55 | CC(Cn1ccnc1)NC(=O)Cc1ccc2c(c1)OCCO2 (configuration not stated) | -7.2
56 | Cc1ncc2c(n1)CN(CCCc1ccccc1)CC2 | -34.7
57 | Fc1ccc(-c2nc(CN3CCn4c(nnc4C4CC4)C3)co2)cc1 | -7.72
58 | Cc1oc(C)c(C(=O)N2CCCN(c3nccs3)CC2)c1C | 1.53
59 | Cc1nc(C)n(CC2CN(CCOc3cccc(F)c3)CCO2)n1 (configuration not stated) | -12.7
60 | CCCc1n[nH]c(C2CN(CCCS(=O)(=O)N(C)C)CCO2)n1 (configuration not stated) | -11.9
61 | O=C(Cc1csc(-c2ccco2)n1)N1CCN(c2nccs2)CC1 | -9.26
62 | O=C(NCc1cccc(F)c1)NCC(O)c1cccc(F)c1 (configuration not stated) | -7.58
63 | CCOc1cccc(C(C)NCc2c(C)nn(C)c2N(C)C)c1 (configuration not stated) | 5.22

Row | Structure (SMILES) | cytotoxicity at 10 µM [%]
64 | Cn1ccc(CN2CCC(CC(=O)N3CCCC3)CC2)cc1=O | -12.6
65 | CC(CNC(=O)Nc1cn[nH]c1)N1CCCC1 (configuration not stated) | -7.32
66 | Cc1ccsc1C(=O)N1CCCN(Cc2cscn2)CC1 | -12.4
67 | CCn1ncc2c1CCCC2NCc1ccc(C)s1 (configuration not stated) | -6.73
68 | Cc1nc(CN2CCCN(CC(=O)Nc3ccncc3)CC2)no1 | -7.03
69 | CC(C)c1[nH]c2ncccc2c1CN1CCOCC1 | 0.752
70 | Cc1ncc(CN2CCOCC2)c2cc(C(=O)c3ccc(Br)cc3)oc12 | 3.54
71 | CC(=O)N1CCC2(CC1)CN(C)CC[C@H]2C(F)(F)F | -153
72 | Cn1cnc(S(=O)(=O)N2CCN(CC3CC3)c3ncccc3C2)c1 | -160
73 | Cc1nc(CN2CCC3(CCN(Cc4cnn(C)c4)CC3)C2=O)cs1 | 2.34
74 | c1csc(CN2C[C@@H]3OCCN(CC4CCCO4)[C@@H]3C2)c1 (some centres not stated) | -6.31
75 | c1cncc(OC[C@]23COC[C@H]2CN(Cc2cccs2)C3)c1 | -13
76 | COCCCNC(=O)c1cc(-c2cnc(N(C)C)nc2)cn1CC1CC1 | 2.28
77 | COc1cc(N2CC3(CCN(S(C)(=O)=O)C3)C2)ncn1 | 9.43
78 | COCCCN1CCCC12CCN(c1ncccn1)CC2 | 2.87
79 | CN(C)C(=O)[C@@H]1CC[C@@H]2[C@@H](CCN2Cc2nccs2)O1 | 1.97
80 | CCN1CCOCC12CCN(C(=O)C1CCC1)CC2 | -1.39
81 | CCNc1c(NC(=O)C2CC2)c(=O)oc2ccccc12 | -5.99
82 | CCn1cc2[nH]c(OC)c(CNC(=O)C3CCS(=O)(=O)CC3)cc-2c1=O | 4.93
